Measured values collected from several papers.
Compare with care: the assays were run in different laboratories.
Target: Serine/threonine-protein kinase pim-2 (PIM2, Homo sapiens, UniProt Q9P1W9)

CSc1nc(C)c(-c2ccnc(Nc3ccc(N4CCOCC4)cc3)c2)[nH]1 — inhibition (enzyme activity, inhibitor; 10 µM): -4.8%
COc1cc(Nc2cnc(C#N)c(O[C@H](C)CN(C)C)n2)ncc1-c1cnn(C)c1 — remaining activity (enzyme activity, inhibitor, radiometric; 10 µM): 77%
COc1cc2ncnc(Nc3ccc(Oc4ccccc4)cc3C)c2cc1OC — inhibition (enzyme activity, inhibitor; 1 µM): -2%
CN1CC(Oc2cnc(C#N)cc2-c2ccn3nc(NC(=O)C4CC4)cc3c2)C1 — inhibition (enzyme activity, inhibitor; 1 µM): 4%
Cc1c(NC(=O)c2cc(C(N)=O)nc3cc(F)ccc23)c(C(F)(F)F)nn1Cc1ccc(C#N)cc1 — remaining binding (cell-free assay, competition with immobilised ligand; 1 µM): 94%
Nc1nc(NC2CCCCC2)sc1C(=O)c1ccccc1 — remaining activity (enzyme activity, inhibitor; 10 µM): 94%
CCN(CC)CCNC(=O)c1c(C)[nH]c(/C=C2\C(=O)Nc3ccc(F)cc32)c1C — remaining signal (cell-free assay; 0.5 µM): 97.2%
O=C1CCc2cc(Nc3cc(OC4CCOCC4)c([N+](=O)[O-])cc3Cl)ccc2N1 — remaining binding (cell-free assay, competition with immobilised ligand; 1 µM): 84%
CNC(=O)c1cc(Oc2ccc(NC(=O)Nc3ccc(Cl)c(C(F)(F)F)c3)cc2)ccn1 — inhibition (enzyme activity, inhibitor; 0.3 µM): 6%
Cc1cnc(NC2CCOCC2)nc1-n1cnc(C(=O)NC(CN)c2cc(F)cc(Cl)c2)c1 (stereo not shown) — remaining activity (enzyme activity, inhibitor, radiometric; 1 µM): 100%
CO[C@@H](C)c1c(Nc2ccc([C@H](N(C)C(=O)C3CCS(=O)(=O)CC3)C(F)(F)F)cc2)cnc2cc(Cl)nn12 — remaining binding (cell-free assay, competition with immobilised ligand; 1 µM): 100%
COc1cc(/C=C/C(=O)CC(=O)/C=C/c2ccc(O)c(OC)c2)ccc1O — activity vs control (enzyme activity, inhibitor; 1 µM): 74%
N#Cc1ccc(Nc2ccc3[nH]c(=O)[nH]c3c2)c(Cl)c1 — remaining binding (cell-free assay, competition with immobilised ligand; 1 µM): 83%
N#CCCc1ccc2c(c1)-c1[nH]c3ccc([N+](=O)[O-])cc3c1CC(=O)N2 — remaining signal (cell-free assay; 0.5 µM): 104%
Cn1c(=O)n(-c2ccc(C(C)(C)C#N)cc2)c2c3cc(-c4cnc5ccccc5c4)ccc3ncc21 — remaining activity (enzyme activity, inhibitor; 10 µM): 94%
C=CC(=O)Nc1cc(Nc2nccc(Nc3cc(Cl)c(F)cc3C(C)(C)O)n2)c(OC)cc1N1CC[C@@H](N(C)C)C1 — inhibition (enzyme activity, inhibitor; 1 µM): 16%
FC(F)(F)Oc1cccc(-c2cnc3ccc(-c4ccncc4)nn23)c1 — activity vs control (enzyme activity, inhibitor, radiometric; 1 µM): 88%
Nc1nc(Nc2ccccc2)sc1C(=O)c1c(F)cccc1F — remaining activity (enzyme activity, inhibitor; 10 µM): 91%
CC(C)(O)[C@H]1CC[C@H](Nc2ccc3ncc(-c4cccc(C(F)(F)F)c4)n3n2)CC1 — remaining activity (enzyme activity, inhibitor; 1 µM): 29.8%
CCCOc1ccc(OC)c(F)c1C(=O)c1ccc(C(=O)N[C@@H]2CNC[C@H]2NC(=O)c2ccc3[nH]ncc3c2)cc1 — remaining activity (enzyme activity, inhibitor; 10 µM): 101%
CNc1cccc2cc(C(=O)Nc3ccc(C(=O)O)cc3)c(=O)[nH]c12 — inhibition (enzyme activity, inhibitor; 10 µM): 13%
CS(=O)(=O)N1CCCC(NC(=O)[C@H](CCC2CCCCC2)NC(=O)c2ccc(CNc3ncnc4c3nnn4-c3ccccc3)cc2)C1 (stereo partly shown) — remaining binding (cell-free assay, competition with immobilised ligand; 0.1 µM): 88%
C#Cc1cccc(Nc2ncnc3cc(OCCOC)c(OCCOC)cc23)c1 — remaining signal (cell-free assay; 0.5 µM): 97.9%
O=C(Nc1cnn(-c2csc(C(=O)NC3COC3)c2)c1)Nc1c(F)cccc1Cl — remaining activity (enzyme activity, inhibitor; 5 µM): 129%
O=c1nc(-c2ccccn2)sc2ccccc12 — remaining binding (binding, competition with immobilised ligand; 1 µM): 97%
FC(F)c1nc2ccccc2n1-c1nc(N2CCOCC2)nc(N2CCOCC2)n1 — remaining activity (enzyme activity, inhibitor; 10 µM): 92%
CNC(=O)c1ccc(Nc2ncc(C(F)(F)F)c(NCc3nccnc3N(C)S(C)(=O)=O)n2)cc1 — remaining binding (cell-free assay, competition with immobilised ligand; 0.1 µM): 100%
CC(C)(C)c1nc(-c2cccc(NS(=O)(=O)c3c(F)cccc3F)c2F)c(-c2ccnc(N)n2)s1 — remaining activity (enzyme activity, inhibitor, radiometric; 1 µM): 77%
COc1cc(Nc2c(C#N)cnc3cc(OCCCN4CCN(C)CC4)c(OC)cc23)c(Cl)cc1Cl — remaining signal (cell-free assay; 0.5 µM): 111%
Cc1nccc(COC(=O)N2C[C@@H]3[C@@H](CNC(=O)c4ccc5[nH]nnc5c4)[C@@H]3C2)n1 — remaining binding (cell-free assay, competition with immobilised ligand; 1 µM): 0%
CS(=O)(=O)Nc1cccc(-c2csc(NC(=O)CSc3nc4nccnc4c(=O)n3CCc3ccccc3)n2)c1 — inhibition (enzyme activity, inhibitor; 10 µM): -8%
